For one assay, the system named is HEK293. As to the kind of experiment: Cytotoxicity against HEK293 cells after 48 hrs by MTT assay. It counts as cell-based. The settings on record: Homo sapiens, HEK293, 48 h. In general terms: Formazan colour is commonly taken as a measure of viable cells.
Another assay deals with K562. Nature of the assay: Antiproliferative activity against human K562 cells after 48 hrs by MTT assay. It counts as functional, cell-based. The settings on record: K562, 48 h. In outline: (§1)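 Cells seeded at 5000 per well and left overnight, then exposed to increasing concentrations (0-50 μM) for 48 h. […] HL-60/MX2 is a mitoxantrone-selected HL-60 derivative with reduced Topo IIα/β.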

Assay [1] is described as follows: Antiproliferative activity against human HL60 cells after 48 hrs by MTT assay. It counts as functional, cell-based. The following applies: HL-60, 48 h. In outline: as §1
A further assay relates to A549. As to the kind of experiment: Antiproliferative activity against human A549 cells after 48 hrs by MTT assay. It counts as functional, cell-based. The following applies: A549, 48 h. In outline: as §1
The next assay concerns HL-60. As to the kind of experiment: Resistance index, ratio of IC50 for human HL60/MX2 cells to IC50 for HL60 cells. It counts as functional. The method in brief:
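Resistance index calculated as MTT-derived IC50 (48 h exposure, 0-50 μM, A570 readout) in HL-60/MX2 divided by IC50 in parental HL-60.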

Assay [2] is described as follows: Antiproliferative activity against human HL60/MX2 cells after 48 hrs by MTT assay. It counts as functional, cell-based. The following applies: HL60/MX2, 48 h. The method in brief:
as §1

The next assay deals with HeLa. As to the kind of experiment: Antiproliferative activity against human HeLa cells after 48 hrs by MTT assay. It counts as functional, cell-based. The method in brief:
as §1

The nature of assay [3]: Antiproliferative activity against human MDA-MB-201 cells after 48 hrs by MTT assay. It counts as functional, cell-based. In outline: as §1
The target of assay [4] is T1, DNA topoisomerase 2-alpha (Homo sapiens, UniProt P11388). As to the kind of experiment: Inhibition of purified human topoisomerase 2-mediated relaxation of supercoiled pBR322 DNA at 50 uM incubated for 30 mins by agarose gel electrophoresis. In outline: (§2)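 Reactions contained 0.2 μg supercoiled pBR322 in 50 mM Tris-HCl pH 8.0, 150 mM NaCl, 10 mM MgCl2, 0.5 mM DTT, 30 μg/ml BSA, normally 2 mM ATP (1, 2 or 4 mM in ATP-competition runs). Started with 1 U human Topo II, 30 min at 37 °C, stopped with sarcosyl buffer, run on 1% agarose 1.5 h at 75 V, gel-stained and imaged under UV.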

The next assay has as its system Raji. Nature of the assay: Antiproliferative activity against human Raji cells after 48 hrs by MTT assay. It counts as functional, cell-based. In outline:
as §1

In assay [5] the target is T2, DNA topoisomerase 1 (Homo sapiens) (UniProt P11387).
T2 sequence (whole entry): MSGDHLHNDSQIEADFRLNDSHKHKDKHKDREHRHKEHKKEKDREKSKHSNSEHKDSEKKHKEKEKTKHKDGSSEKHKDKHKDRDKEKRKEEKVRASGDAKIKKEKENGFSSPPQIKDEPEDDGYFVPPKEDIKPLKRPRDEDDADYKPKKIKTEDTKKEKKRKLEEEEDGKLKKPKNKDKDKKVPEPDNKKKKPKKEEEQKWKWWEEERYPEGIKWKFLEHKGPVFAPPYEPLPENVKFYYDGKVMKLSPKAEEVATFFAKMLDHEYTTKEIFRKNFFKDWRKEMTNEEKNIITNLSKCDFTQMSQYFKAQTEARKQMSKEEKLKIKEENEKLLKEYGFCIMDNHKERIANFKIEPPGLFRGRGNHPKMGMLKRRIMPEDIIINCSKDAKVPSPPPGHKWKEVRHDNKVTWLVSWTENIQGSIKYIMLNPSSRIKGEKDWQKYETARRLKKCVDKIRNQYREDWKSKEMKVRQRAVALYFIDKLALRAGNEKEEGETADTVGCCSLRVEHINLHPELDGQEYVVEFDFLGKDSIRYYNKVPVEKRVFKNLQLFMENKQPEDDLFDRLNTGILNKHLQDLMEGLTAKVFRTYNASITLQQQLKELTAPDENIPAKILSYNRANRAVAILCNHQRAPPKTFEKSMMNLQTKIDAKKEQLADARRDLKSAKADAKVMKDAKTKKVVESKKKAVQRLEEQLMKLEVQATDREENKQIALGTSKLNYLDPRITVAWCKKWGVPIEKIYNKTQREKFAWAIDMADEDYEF
As to the kind of experiment: Inhibition of recombinant human topoisomerase 1-mediated relaxation of supercoiled pBR322 DNA at 50 uM incubated for 30 mins by agarose gel electrophoresis. The method in brief: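 Supercoiled pBR322 relaxed by Topo I with compound, incubated 30 min at 37 °C, stopped with 1% SDS dye, run on 1% agarose 1 h at 90 V in TAE, stained and imaged under UV; camptothecin as reference.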

Assay [6] deals with T1, DNA topoisomerase 2-alpha. Nature of the assay: Inhibition of purified human topoisomerase 2-mediated relaxation of supercoiled pBR322 DNA at 20 uM incubated for 30 mins by agarose gel electrophoresis. In outline: as §2

Activity calls are given as the source filed them. The rule behind the calls is not given here. A value given as a limit tells only on which side of the number the result lay.

T1 sequence (P11388 whole entry): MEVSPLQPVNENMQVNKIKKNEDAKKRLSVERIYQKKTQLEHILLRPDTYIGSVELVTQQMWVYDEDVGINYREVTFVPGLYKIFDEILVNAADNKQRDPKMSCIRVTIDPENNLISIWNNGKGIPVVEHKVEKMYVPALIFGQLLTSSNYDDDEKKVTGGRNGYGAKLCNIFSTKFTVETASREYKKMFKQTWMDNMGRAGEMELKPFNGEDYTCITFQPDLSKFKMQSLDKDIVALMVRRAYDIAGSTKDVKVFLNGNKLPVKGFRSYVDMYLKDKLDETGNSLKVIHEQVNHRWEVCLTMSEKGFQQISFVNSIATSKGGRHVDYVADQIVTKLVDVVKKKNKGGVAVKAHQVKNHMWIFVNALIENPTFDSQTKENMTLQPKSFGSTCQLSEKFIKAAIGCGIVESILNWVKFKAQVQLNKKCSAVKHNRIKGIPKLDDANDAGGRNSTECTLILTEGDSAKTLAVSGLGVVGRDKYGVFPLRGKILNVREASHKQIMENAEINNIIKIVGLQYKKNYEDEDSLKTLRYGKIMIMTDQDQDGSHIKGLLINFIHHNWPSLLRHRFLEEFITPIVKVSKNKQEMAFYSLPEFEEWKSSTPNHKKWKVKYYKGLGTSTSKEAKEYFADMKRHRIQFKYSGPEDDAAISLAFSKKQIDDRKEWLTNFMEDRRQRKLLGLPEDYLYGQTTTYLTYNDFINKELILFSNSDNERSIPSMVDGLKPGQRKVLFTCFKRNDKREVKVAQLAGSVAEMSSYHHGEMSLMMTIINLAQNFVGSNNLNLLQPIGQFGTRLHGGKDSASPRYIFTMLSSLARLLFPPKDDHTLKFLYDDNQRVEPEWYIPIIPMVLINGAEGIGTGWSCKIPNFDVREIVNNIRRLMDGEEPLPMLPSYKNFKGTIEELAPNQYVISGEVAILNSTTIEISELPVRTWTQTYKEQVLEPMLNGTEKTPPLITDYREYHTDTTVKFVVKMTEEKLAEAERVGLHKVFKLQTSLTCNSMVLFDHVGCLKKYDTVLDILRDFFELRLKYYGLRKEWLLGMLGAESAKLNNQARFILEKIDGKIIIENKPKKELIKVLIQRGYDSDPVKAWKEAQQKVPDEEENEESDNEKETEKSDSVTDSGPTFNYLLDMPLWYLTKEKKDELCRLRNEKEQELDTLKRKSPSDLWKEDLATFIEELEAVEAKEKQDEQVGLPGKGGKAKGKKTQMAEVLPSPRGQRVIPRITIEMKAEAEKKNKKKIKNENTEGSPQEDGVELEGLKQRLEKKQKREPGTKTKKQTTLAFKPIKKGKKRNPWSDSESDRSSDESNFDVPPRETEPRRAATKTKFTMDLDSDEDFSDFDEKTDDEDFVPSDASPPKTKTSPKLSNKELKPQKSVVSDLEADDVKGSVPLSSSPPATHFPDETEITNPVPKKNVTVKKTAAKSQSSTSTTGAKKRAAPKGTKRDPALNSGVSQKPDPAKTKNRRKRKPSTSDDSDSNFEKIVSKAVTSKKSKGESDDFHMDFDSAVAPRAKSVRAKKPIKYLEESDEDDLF

Consider `N#Cc1nc2c(-c3nc4ccccc4[nH]3)c(N)n(CCCN3CCCCC3)c2nc1C#N`, for which the concentration for half-maximal inhibition (IC50) (as a rule, the concentration that inhibits the measured activity by half) in the assay with HEK293 is 6.72 µM; with K562 it was 3.46 µM; in assay [1] it was 1.68 µM; in the assay with A549 it was 6.11 µM; in assay [2], 1.01 µM; with HeLa, 6.68 µM. Besides, the IC50 in assay [3] turned out to be 6.23 µM; in the assay with Raji, 3.38 µM. Besides, the “Ratio IC50” value with HL-60 is 0.6. For the same molecule, the inhibition entry in assay [4] and in [5] was “inactive” each time.
Regarding `CN1CCN(CCn2c(N)c(-c3nc4ccccc4[nH]3)c3nc(C#N)c(C#N)nc32)CC1`, the IC50 was 10.9 µM in the assay with HEK293; 6.55 µM with K562; 4.3 µM in assay [1]; 40.5 µM with A549; 6.49 µM in assay [2]; > 50 µM in the assay with HeLa. Further, the values for the IC50 (in [3]; in the assay with Raji) were 9.11 µM and > 50 µM, respectively. Further, the “Ratio IC50” value in the assay on HL-60 came out at 1.5. Moreover, the inhibition entry in assay [5] was “inactive”.
As for `CN(C)CCCn1c(N)c(-c2nc3ccccc3s2)c2nc(C#N)c(C#N)nc21`, the half-inhibitory concentration (IC50) with HEK293 was found to be 4.29 µM; in the assay on K562 it was 1.8 µM; in [1], 0.51 µM; with A549, 8.87 µM; in assay [2] it was 1.31 µM; in the assay with HeLa, 0.72 µM. Moreover, the IC50 in assay [3] is 2.93 µM; in the assay with Raji, 2.99 µM. Besides, the inhibition result in assay [6] is “Active”. The “Ratio IC50” value with HL-60 came out at 2.5.
As for `CN(C)CCn1c(N)c(-c2nc3ccccc3[nH]2)c2nc(C#N)c(C#N)nc21`, the IC50 was 9.73 µM with HEK293; 6.34 µM in the assay on K562; 2.22 µM in assay [1]; > 50 µM in the assay with A549; 3.78 µM in assay [2]; 8.88 µM with HeLa. Besides, the half-inhibitory concentration (IC50) stood at 43.5 µM in assay [3] and 8.32 µM in the assay on Raji. The “Ratio IC50” value with HL-60 was found to be 1.7. The inhibition result in [4] and in assay [5] was “inactive” throughout.
On to `CN(C)CCCn1c(N)c(-c2nc3ccccc3o2)c2nc(C#N)c(C#N)nc21`, for which the concentration for half-maximal inhibition (IC50) stood at 5.88 µM with HEK293; 5.9 µM with K562; 0.39 µM in assay [1]; 7.17 µM in the assay on A549; 1.31 µM in assay [2]; 11.2 µM in the assay on HeLa. The half-maximal inhibitory concentration (IC50) in assay [3] amounted to 5.64 µM; in the assay with Raji it was 1.94 µM. The inhibition entry in [6] is “Active”. The “Ratio IC50” value with HL-60 amounted to 3.3.
With `CCN(CC)CCCCn1c(N)c(-c2nc3ccccc3n2C)c2nc(C#N)c(C#N)nc21`, the IC50 turned out to be 3.16 µM in the assay with HEK293; 1.01 µM in the assay with K562; 0.7 µM in assay [1]; 1.72 µM in the assay on A549; 1.73 µM in assay [2]; 1.61 µM in the assay with HeLa. Further, the 50% inhibitory concentration (IC50) amounted to 2.89 µM in assay [3] and 0.92 µM with Raji. The inhibition entry in assay [6] was “Active”. Moreover, the “Ratio IC50” value in the assay on HL-60 is reported as 2.5.
In the case of `CN(C)CCn1c(N)c(-c2nc3ccccc3s2)c2nc(C#N)c(C#N)nc21`, the half-maximal inhibitory concentration (IC50) is 11.8 µM in the assay on HEK293; 8 µM in the assay with K562; 1.67 µM in assay [1]; > 50 µM in the assay with A549; > 50 µM in [2]; > 50 µM in the assay with HeLa. For the same molecule, the IC50 is > 50 µM in assay [3] and 1.96 µM in the assay with Raji. Also, the inhibition entry in assay [4] and in assay [5] was “inactive” in each case.
In the case of `CN1CCN(CCCn2c(N)c(-c3nc4ccccc4[nH]3)c3nc(C#N)c(C#N)nc32)CC1`, the concentration for half-maximal inhibition (IC50) with HEK293 came to 6.26 µM; with K562, 1.26 µM; in assay [1], 0.75 µM; with A549, 5.75 µM; in assay [2], 3.32 µM; in the assay on HeLa it was 15.6 µM. Moreover, the half-inhibitory concentration (IC50) in [3] was found to be 4.52 µM; with Raji it was 2.62 µM. Also, the “Ratio IC50” value with HL-60 is 4.4. Also, the inhibition result in assay [4] and in assay [5] was “inactive” in each case.
For `COc1ccc(CCn2c(N)c(-c3nc4ccccc4[nH]3)c3nc(C#N)c(C#N)nc32)cc1`, the IC50 (with HEK293; with K562; in assay [1]; in the assay on A549; in assay [2]; in the assay with HeLa) was > 50 µM each time. Besides, the 50% inhibitory concentration (IC50) was > 50 µM in assay [3] and 2.78 µM with Raji. In addition, the inhibition result in assay [4] and in assay [5] was “inactive” throughout.
For the molecule `N#Cc1nc2c(-c3nc4ccccc4[nH]3)c(N)n(CCN3CCCC3)c2nc1C#N`, the IC50 in the assay with HEK293 was 18.3 µM; with K562, 6.48 µM; in [1], 4.76 µM; with A549 it was > 50 µM; in assay [2], > 50 µM; in the assay on HeLa it was > 50 µM. The concentration for half-maximal inhibition (IC50) (in assay [3]; in the assay with Raji) was > 50 µM each time. In addition, the inhibition entry in [4] and in assay [5] was “inactive” throughout.
Consider `Cn1c(N)c(-c2nc3ccccc3[nH]2)c2nc(C#N)c(C#N)nc21`, for which the IC50 (in the assay with HEK293; in the assay on K562; in assay [1]; with A549; in assay [2]; in the assay with HeLa) was > 50 µM throughout. Besides, the IC50 (in [3]; with Raji) was > 50 µM each time. Also, the inhibition entry in assay [4] and in assay [5] was “inactive” each time.
Consider `CCCCn1c(N)c(-c2nc3ccccc3[nH]2)c2nc(C#N)c(C#N)nc21`, for which the IC50 (in the assay with HEK293; in the assay with K562; in [1]; in the assay with A549; in assay [2]; in the assay with HeLa) was > 50 µM each time. The half-inhibitory concentration (IC50) (in assay [3]; with Raji) was > 50 µM in each case. For the same molecule, the inhibition result in assay [4] and in [5] was “inactive” in each case.
Turning to `CCn1c(N)c(-c2nc3ccccc3[nH]2)c2nc(C#N)c(C#N)nc21`, the IC50 (in the assay with HEK293; in the assay on K562; in assay [1]; in the assay with A549; in assay [2]; in the assay with HeLa) was > 50 µM in each case. Moreover, the IC50 (in [3]; with Raji) was > 50 µM throughout. Moreover, the inhibition result in [4] and in [5] was “inactive” each time.
`CCN(CC)CCn1c(N)c(-c2nc3ccccc3[nH]2)c2nc(C#N)c(C#N)nc21`: the IC50 with HEK293 was 12.2 µM; with K562, 2.49 µM; in assay [1] it was 1.88 µM; in the assay on A549, > 50 µM; in assay [2], 7.15 µM; in the assay with HeLa, 11.6 µM. Further, the half-inhibitory concentration (IC50) in assay [3] was 25.4 µM; with Raji, 8.95 µM. Besides, the “Ratio IC50” value with HL-60 is 3.8. Also, the inhibition result in [4] and in assay [5] was “inactive” in each case.
Turning to `CCCn1c(N)c(-c2nc3ccccc3[nH]2)c2nc(C#N)c(C#N)nc21`, the IC50 was > 50 µM with HEK293; > 50 µM in the assay with K562; 45.2 µM in [1]; 1.97 µM with A549; > 50 µM in assay [2]; > 50 µM in the assay with HeLa. Moreover, the IC50 (in [3]; in the assay on Raji) was > 50 µM in each case. Further, the inhibition entry in assay [4] and in assay [5] was “inactive” each time.

(Values after ChEMBL document CHEMBL3758120, “Synthesis and Mechanism Studies of 1,3-Benzoazolyl Substituted Pyrrolo[2,3-b]pyrazine Derivatives as Nonintercalative Topoisomerase II Catalytic Inhibitors” (J Med Chem, 2016).)
